“And” between values parts separate entries of the source, which are not always exact repeats. Equal entries are not always repeated. Where two headings read alike, the source gives them in different places.
What was measured:
[1] = Critical micelle concentration by DPH fluorimetric method; type: physicochemical
Procedure, shortened: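 Fluorimetric CMC determination: 10 μL of 1 mM diphenylhexatriene (DPH) in tetrahydrofuran added to test detergent serially diluted in ECS (pH 7.45, HEPES-buffered saline with glucose). Excitation 358 nm, emission scanned 400–500 nm. CMC taken at the sharp rise in fluorescence as DPH enters micelles.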

HEK293A cells = assay: XTT assay; type: cell-based; settings: 20 min
Procedure, shortened: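 HEK293A cells were seeded at 100000 cells/well and incubated overnight at 37 °C, 5% CO2. Cells were exposed 20 min to test compound in ECS, or to ECS alone, then the supernatant was replaced with PBS. XTT reagent (solution A:B, 50:1) was added and incubated 2 h at 37 °C. A490 minus A690 was read, and % viability was expressed relative to ECS-treated cells.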

HEK 293A cells [2] = assay: Quiescent partitioning experiment with trypan blue assay; type: cell-based; settings: range from error estimate
Procedure, shortened: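 Cationic detergent only. HEK 293A cells in ECS were pretreated 15 min with graded detergent concentrations as in the patch-clamp partitioning protocol. Trypan blue exclusion, not patch clamp, served as the membrane-permeability marker. Onset concentration was plotted against cellular lipid concentration and fitted linearly (slope Rb, intercept Dw). K was derived from R and Dw and reported as a range.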

HEK 293A cells [3] = type: cell-based; settings: for reversal of increased conductivity at end of experiment (600 s): 0.2 mM SDS 30 s exposure, 0.1 mM CTAB 10 s, 0.137 mM ORB 10 s; for reversibility of increased permeability induced within 10 s of exposure: 0.2 mM SDS, 0.1 mM CTAB, 0.137 mM ORB, 15 min after exposure
Procedure, shortened: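 IonFlux 16 whole-cell patch clamp of HEK 293A cells in ECS at sub-solubilising test concentrations, applied for 10, 30 or 300 s. Exposure was followed by ECS perfusion for 900 s. Membrane current was tracked for reversal. Controls were ECS alone or ECS + 5% DMSO, the vehicle for the rhodamine lipid probe.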

HEK 293A cells [4] = assay: Ensemble whole cell patch clamp; type: cell-based; settings: for change in membrane conductivity compared to ECS controls: 0.004 and 0.04 mM SDS, 0.0001 and 0.001 mM CTAB; for concentration at which increased membrane permeability is induced: current change 900 s after exposure, superfusion
[5] = POPC vesicles; cited from earlier work
HEK 293A cells [6] = type: cell-based; settings: for Dw ± standard error (detergent in water, intercept): quiescent, onset of increased permeability; for partition constant K [lower bound, upper bound]: range from error in Rb and intercept
Procedure, shortened: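 HEK 293A cells (passages 12–17) detached with detachin, rested in serum-free medium, then 1.5, 5, 10 or 15 million cells in ECS incubated 15 min with graded detergent. Cells were pelleted at 1000 rpm, resuspended in ECS and patched on an IonFlux 16 ensemble whole-cell system with K-aspartate intracellular solution. Time-averaged current over the first 4 min served as the permeability read-out. Detergent giving a 1 nA rise ×15 estimated the onset. Onset concentration vs lipid concentration was fitted linearly: slope Rb, intercept Dw.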

HEK 293A cells [7] = assay: Fluorescence microscopy of patched cells; type: cell-based; settings: ORB at all three concentrations, 10 min
[8] = depending on size, composition of vesicles and temperature; cited from earlier work
[9] = POPC/POPG vesicles; cited from earlier work
[10] = 2 mM SDS, 1 and 10 mM CTAB, 1.37 mM ORB
[11] = 0.004–0.2 mM SDS, 0.001–0.1 mM CTAB, 0.0137–0.137 mM ORB
[12] = 0.004–0.04 mM SDS, 0.0001–0.001 mM CTAB
[13] = 0.2 and 2 mM SDS, 0.1, 1 and 10 mM CTAB, 0.035, 0.14 and […] ORB

Structure (SMILES) | critical micelle concentration (CMC) in ECS [1] | CMC in water [1] | metabolic activity of exposed cells (XTT) (HEK293A cells; [10]) | metabolic activity of exposed cells (XTT) (HEK293A cells; [11]) | reversal of increased conductivity at end of experiment (600 s) (HEK 293A cells [3]) | reversibility of increased permeability induced within 10 s of exposure (HEK 293A cells [3]) | time of onset of current increase after compound release (HEK 293A cells [4]; 0.2 mM SDS, 0.1 mM CTAB) | group of current traces (HEK 293A cells [4]; 0.2 mM SDS, 0.1–10 mM CTAB) | time of onset of current increase after compound release (HEK 293A cells [4]; 2 mM SDS, 1 mM CTAB) | change in membrane conductivity compared to ECS controls (HEK 293A cells [4]) | group of current traces (HEK 293A cells [4]; [12]) | change in membrane current compared to ECS controls (HEK 293A cells [4]; [13]) | concentration at which increased membrane permeability is induced (HEK 293A cells [4]) | partition constant K [5] | Dw ± standard error (detergent in water, intercept) (HEK 293A cells [6]) | partition constant K [lower bound, upper bound] (HEK 293A cells [6]) | further results
CCCCCCCCCCCCCCCC[N+](C)(C)C [CTAB, cetyltrimethylammonium bromide] | 0.03 to 0.06 mM and ~0.06 mM | 1 to 2 mM | reduced metabolic activity | do not show a loss in metabolic activity | not reversed | not reversible for over 15 min | 2 to 3 s and 1 to 3 s | 2 | 1 s | did not cause a change in conductance | 1 | rapid increase in membrane current | 10 µM | 350000 M^–1 | 4.2 ± 2.8 | 29000–476000 M^–1 | partition constant K range (trypan blue assay) (HEK 293A cells [2]): 37000 to 67000 M^–1; current eventually reached as fraction of open channel current (HEK 293A cells [4]; 0.01 mM CTAB): 1/3; change in membrane current compared to ECS controls (HEK 293A cells [4]; 0.01 mM CTAB (below CMC)): slow increase in current; time of onset of current increase after compound release (HEK 293A cells [4]; 10 mM CTAB): 1 s
CCCCCCCCCCCCCCCCCCOC(=O)c1ccccc1-c1c2ccc(=[N+](CC)CC)cc-2oc2cc(N(CC)CC)ccc12.[Cl-] [ORB, octadecyl rhodamine B] |  |  | reduced metabolic activity | do not show a loss in metabolic activity | not reversed | not reversible for over 15 min |  |  |  |  |  | increased the membrane current significantly |  |  | 7.3 ± 3.1 | 24000–99000 M^–1 | state of cells after ORB exposure (ORB fluorescence) (HEK 293A cells [7]): fluorescent and intact; change in membrane current compared to controls (HEK 293A cells [4]; 0.014 (0.0137) mM ORB): significantly different from the ECS control but not 0.007 mM ORB
CCCCCCCCCCCCOS(=O)(=O)[O-].[Na+] [SDS, sodium dodecyl sulfate] | 0.8 to 1 mM and ~0.8 mM | 6 to 8 mM | reduced metabolic activity | do not show a loss in metabolic activity | not reversed | not reversible for over 15 min | 2 to 3 s | 2 | 1 s | does not result in an increase in conductivity | 1 | initial sharp increase in current | 200 µM | 33000 M^–1 | 29 ± 10 | 16300–39200 M^–1 | partition constant K [8]: 12500 to 70000 M^–1; partition constant K [9]: 37000 M^–1; duration of initial change in current (HEK 293A cells [4]; 0.2 mM SDS): 3 to 4 s; duration of subsequent slow current increase (HEK 293A cells [4]; 0.2 mM SDS): 67 ± 25 s; current reached at the end of 15 min (HEK 293A cells [4]; 0.2 mM SDS, total current of 20 cells): ~50 nA; final current level (HEK 293A cells [4]; 2 mM SDS): eventually reached open channel current levels; group of current traces (HEK 293A cells [4]; 2 mM SDS): 3; time to reach open channel current (HEK 293A cells [4]; 2 mM SDS, except one trace that took 871 s): 120 ± 61 s; time within which large and sudden increase in conductivity occurs (HEK 293A cells [4]; 0.2 and 2 mM SDS): 1 to 3 s

From PMC3983356 (The Journal of Physical Chemistry. B, 2014)
